Measurements taken from ChEMBL document CHEMBL3259642, “Design and synthesis of novel 2-phenyl-5-(1,3-diphenyl-1H-pyrazol-4-yl)-1,3,4-oxadiazoles as selective COX-2 inhibitors with potent anti-inflammatory activity” (Eur J Med Chem, 2014).

How the values were obtained:
[1] = target: T1, Prostaglandin G/H synthase 2 (Homo sapiens, UniProt P35354); test: Inhibition of human recombinant COX2 after 2 mins by EIA
T1 sequence (P35354 whole entry): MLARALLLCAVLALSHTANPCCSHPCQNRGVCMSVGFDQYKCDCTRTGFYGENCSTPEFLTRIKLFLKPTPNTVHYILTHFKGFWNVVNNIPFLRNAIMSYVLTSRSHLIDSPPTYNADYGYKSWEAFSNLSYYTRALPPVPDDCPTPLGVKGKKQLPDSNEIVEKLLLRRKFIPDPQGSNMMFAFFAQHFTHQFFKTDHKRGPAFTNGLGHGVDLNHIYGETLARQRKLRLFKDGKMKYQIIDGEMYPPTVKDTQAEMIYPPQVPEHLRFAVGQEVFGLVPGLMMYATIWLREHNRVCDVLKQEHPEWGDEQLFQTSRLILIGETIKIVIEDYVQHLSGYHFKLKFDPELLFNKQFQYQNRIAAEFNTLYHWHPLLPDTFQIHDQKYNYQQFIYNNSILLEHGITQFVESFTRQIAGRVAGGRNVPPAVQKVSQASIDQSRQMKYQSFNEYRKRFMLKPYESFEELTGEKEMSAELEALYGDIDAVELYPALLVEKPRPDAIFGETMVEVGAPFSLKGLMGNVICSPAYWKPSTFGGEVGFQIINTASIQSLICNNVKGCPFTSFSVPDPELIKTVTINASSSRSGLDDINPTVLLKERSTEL

[2] = Selectivity index, ratio of IC50 for ovine COX1 to IC50 for human recombinant COX2
Method in brief: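 Fluorescent screening kit with ovine COX-1 or human recombinant COX-2, heme and ADHP substrate in 0.1 M Tris-HCl pH 8.0 with 5 mM EDTA and 2 mM phenol. Compounds in DMSO tested at 0.01-100, 5 min at 37 °C. Arachidonic acid added; reaction stopped with HCl after 2 min. Resorufin read at ex 535/em 590 nm. IC50 from triplicate concentration-inhibition curves; SI = COX-1 IC50/COX-2 IC50.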

[3] = target: T2, Prostaglandin G/H synthase 1 (Ovis aries, UniProt P05979); test: Inhibition of ovine COX1 after 2 mins by EIA
T2 sequence (P05979 whole entry): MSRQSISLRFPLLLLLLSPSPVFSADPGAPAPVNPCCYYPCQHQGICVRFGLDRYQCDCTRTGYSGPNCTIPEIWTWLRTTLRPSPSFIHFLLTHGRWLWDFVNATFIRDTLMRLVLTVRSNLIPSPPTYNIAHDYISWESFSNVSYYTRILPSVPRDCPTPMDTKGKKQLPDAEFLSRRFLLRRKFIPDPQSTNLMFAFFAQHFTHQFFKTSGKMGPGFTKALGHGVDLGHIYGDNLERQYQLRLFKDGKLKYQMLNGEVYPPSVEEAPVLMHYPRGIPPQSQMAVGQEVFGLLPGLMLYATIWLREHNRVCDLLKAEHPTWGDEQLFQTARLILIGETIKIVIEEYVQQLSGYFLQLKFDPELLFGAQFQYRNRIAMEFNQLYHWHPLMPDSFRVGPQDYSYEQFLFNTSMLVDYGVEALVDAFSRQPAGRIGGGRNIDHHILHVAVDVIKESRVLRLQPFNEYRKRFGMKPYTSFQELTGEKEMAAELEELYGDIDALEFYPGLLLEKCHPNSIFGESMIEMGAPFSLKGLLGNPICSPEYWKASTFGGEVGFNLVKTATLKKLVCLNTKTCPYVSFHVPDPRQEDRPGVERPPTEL

Rattus norvegicus [4] = test: Ulcerogenic activity in po dosed albino rat at 200 mg/kg, po administered intragastrically measured after 3 hrs; assay type: toxicity, organism-based; set-up: dose 200 mg/kg, route oral; conditions: in vivo
Method in brief: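 Rats of 180-200 g, 6 per group, fasted 24 h, dosed intragastrically at 200 mg/kg. Killed 3 h later; stomachs opened along the lesser curvature. Each hemorrhagic lesion measured along its maximum length and ranked. Lesion lengths summed to give the ulcer index, reported as mean ± SEM.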

Mus musculus [5] = test: Analgesic activity in mouse assessed as inhibition of acetic acid-induced writhing at 100 mg/kg, po administered 60 mins prior challenge measured for 5 to 10 mins post acetic acid challenge relative to control; assay type: functional
Method in brief: (§1)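 Groups of 6 mice given saline, test compound (200 mg/kg) or aspirin (100 mg/kg) orally. 60 min later, 0.6% acetic acid injected i.p. Writhes per mouse counted between 5 and 10 min after injection. Percent inhibition of writhes calculated against the saline control group.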

Rattus norvegicus [6] = test: Antiinflammatory activity in po dosed albino rat assessed as inhibition of carrageenan-induced paw edema administered 1 hr prior challenge measured 2 hrs post challenge; assay type: functional
Method in brief: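 Male Charles Foster albino rats, 150-200 g, n = 6 per group. Compounds suspended in 0.5% methyl cellulose, given orally at 50, 100 and 200 mg/kg; reference drugs at 25, 50 and 100 mg/kg. 1 h later, 0.2 mL of 1% carrageenan in 0.9% NaCl injected into the right hind paw.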

Mus musculus [7] = test: Analgesic activity in mouse assessed as inhibition of acetic acid-induced writhing at 200 mg/kg, po administered 60 mins prior challenge measured for 5 to 10 mins post acetic acid challenge relative to control; assay type: functional; method in brief: as §1

| SMILES | IC50 [1] | Ratio IC50 [2] | IC50 [3] | Activity (Rattus norvegicus [4]) | inhibition in vivo at 100 mg/kg (Mus musculus [5]) | ED50 (Rattus norvegicus [6]) | inhibition in vivo at 200 mg/kg (Mus musculus [7]) |
| --- | --- | --- | --- | --- | --- | --- | --- |
| COc1ccc(-c2nn(-c3ccccc3)cc2-c2nnc(-c3ccc(Cl)cc3)o2)cc1 | 67 µM | > 1.5 | > 100 µM |  |  |  |  |
| CC(=O)Oc1ccccc1C(=O)O [ASPIRIN] |  |  |  | Toxic | 72.2% |  |  |
| Cc1ccc(-c2cc(C(F)(F)F)nn2-c2ccc(S(N)(=O)=O)cc2)cc1 [CELECOXIB] |  |  |  |  |  | 81.7 mg/kg |  |
| Cc1ccc(-c2nn(-c3ccccc3)cc2-c2nnc(-c3ccc(Cl)cc3)o2)cc1 | 58 µM | > 1.7 | > 100 µM |  |  |  |  |
| Clc1ccc(-c2nnc(-c3cn(-c4ccccc4)nc3-c3ccc(Cl)cc3)o2)cc1 | 8.7 µM | > 11.5 | > 100 µM |  |  | 199 mg/kg |  |
| c1ccc(-c2nn(-c3ccccc3)cc2-c2nnc(-c3ccncc3)o2)cc1 | 11.1 µM | > 9 | > 100 µM |  |  |  |  |
| Brc1ccc(-c2nn(-c3ccccc3)cc2-c2nnc(-c3ccncc3)o2)cc1 | 39 µM | > 2.6 | > 100 µM |  |  |  |  |
| COc1ccc(-c2nn(-c3ccccc3)cc2-c2nnc(-c3ccncc3)o2)cc1 | 42 µM | > 2.4 | > 100 µM |  |  |  |  |
| Cc1ccc(-c2nn(-c3ccccc3)cc2-c2nnc(-c3ccncc3)o2)cc1 | 53 µM | > 1.9 | > 100 µM |  |  |  |  |
| O=C(O)Cc1ccccc1Nc1c(Cl)cccc1Cl [DICLOFENAC] |  |  |  |  |  | 110 mg/kg |  |
| Cc1ccc(-c2nn(-c3ccccc3)cc2-c2nnc(-c3ccccc3)o2)cc1 | 25 µM | > 4 | > 100 µM |  |  |  |  |
| Clc1ccc(-c2nnc(-c3cn(-c4ccccc4)nc3-c3ccccc3)o2)cc1 | 38 µM | > 2.6 | > 100 µM |  |  |  |  |
| COc1ccc(-c2nn(-c3ccccc3)cc2-c2nnc(-c3ccccc3)o2)cc1 | > 100 µM | > 1 | > 100 µM |  |  |  |  |
| Clc1ccc(-c2nnc(-c3cn(-c4ccccc4)nc3-c3ccc(Br)cc3)o2)cc1 | 50 µM | > 2 | > 100 µM |  |  |  |  |
| Brc1ccc(-c2nn(-c3ccccc3)cc2-c2nnc(-c3ccccc3)o2)cc1 | > 100 µM | > 1 | > 100 µM |  |  |  |  |

Second part, led by results:

| IC50 [1] | Ratio IC50 [2] | IC50 [3] | SMILES | Activity (Rattus norvegicus [4]) | inhibition in vivo at 100 mg/kg (Mus musculus [5]) | ED50 (Rattus norvegicus [6]) | inhibition in vivo at 200 mg/kg (Mus musculus [7]) |
| --- | --- | --- | --- | --- | --- | --- | --- |
| 4.7 µM | > 21 | > 100 µM | Clc1ccc(-c2nn(-c3ccccc3)cc2-c2nnc(-c3ccccc3)o2)cc1 |  |  | 171 mg/kg |  |
| 2.3 µM | > 43 | > 100 µM | Fc1ccc(-c2nn(-c3ccccc3)cc2-c2nnc(-c3ccncc3)o2)cc1 |  |  | 123 mg/kg |  |
| 0.31 µM | > 222 | > 100 µM | O=[N+]([O-])c1ccc(-c2nn(-c3ccccc3)cc2-c2nnc(-c3ccccc3)o2)cc1 | Non-toxic |  | 74.3 mg/kg | 67.3% |
| 0.5 µM | > 200 | > 100 µM | O=[N+]([O-])c1ccc(-c2nn(-c3ccccc3)cc2-c2nnc(-c3ccncc3)o2)cc1 |  |  | 72.6 mg/kg |  |
| 4.4 µM | > 23 | > 100 µM | Clc1ccc(-c2nn(-c3ccccc3)cc2-c2nnc(-c3ccncc3)o2)cc1 |  |  | 167 mg/kg |  |
| 5.5 µM | > 18.2 | > 100 µM | Fc1ccc(-c2nn(-c3ccccc3)cc2-c2nnc(-c3ccc(Cl)cc3)o2)cc1 |  |  | 182 mg/kg |  |
| 1.5 µM | > 67 | > 100 µM | c1ccc(-c2nnc(-c3cn(-c4ccccc4)nc3-c3ccccc3)o2)cc1 |  |  | 125 mg/kg |  |
| 6.5 µM | > 15.4 | > 100 µM | Fc1ccc(-c2nn(-c3ccccc3)cc2-c2nnc(-c3ccccc3)o2)cc1 |  |  | 175 mg/kg |  |
| 1.2 µM | > 83.3 | > 100 µM | O=[N+]([O-])c1ccc(-c2nn(-c3ccccc3)cc2-c2nnc(-c3ccc(Cl)cc3)o2)cc1 |  |  | 167 mg/kg |  |
